Results of several laboratories.
Each line is one published result; the experiments were not run side by side.
Target: Rho-associated protein kinase 1 (ROCK1, Homo sapiens, UniProt Q13464)

c1ccc(N2CCN(Cc3nc4ccccc4[nH]3)CC2)nc1 gave a remaining binding of 100% (binding, competition with immobilised ligand; 1 µM).
The remaining signal of O=C1Nc2ccc(Cl)cc2C1=Cc1cc(Cl)c(O)c(Cl)c1 is reported as 93.2% (cell-free assay; 0.5 µM).
For CN1CCN(c2cnc3c(C4CCN(C(=O)c5ccc(OC(F)(F)F)cc5N)CC4)ncnc3c2)CC1, the remaining binding was 100% (cell-free assay, competition with immobilised ligand; 1 µM).
For CC(C)(C)c1nc(-c2cccc(NS(=O)(=O)c3c(F)cccc3F)c2F)c(-c2ccnc(N)n2)s1, the remaining activity was 104% (enzyme activity, inhibitor, radiometric; 1 µM).
Cc1ccc(Nc2nccc(N(C)c3ccc4c(C)n(C)nc4c3)n2)cc1S(N)(=O)=O gave an inhibition of -1% (enzyme activity, inhibitor; 0.3 µM).
The activity vs control of CC(C)c1ccc(NC(=O)c2cccs2)c(-c2nc3ccccc3[nH]c2=O)c1 is reported as 122% (enzyme activity, inhibitor; 1 µM).
With CNC(=O)c1cc(Oc2ccc(NC(=O)Nc3ccc(Cl)c(C(F)(F)F)c3)cc2)ccn1 the inhibition was 0% (enzyme activity, inhibitor; 0.3 µM).
CNc1cc(Oc2cc(C(=O)Nc3cc(N4CCN(C)CC4)cc(C(F)(F)F)c3)ccc2C)ncn1 gave an inhibition of -28.8% (target engagement in cells, inhibitor, chemoproteomics; Huh-7; 1 µM).
The inhibition of CC/C(=N\NC(=O)C(C)Nc1ccccc1)c1ccc(O)c(C)c1O (centres unmarked) is reported as 18.5% (enzyme activity, inhibitor; 0.1 µM).
With COc1ccc2c(c1)O[C@@H](c1ccc(OC)c(OC)c1)C[C@H]2NC(=O)C1(c2ccc3c(c2)OC(F)(F)O3)CC1 the remaining binding was 89% (cell-free assay, competition with immobilised ligand; 1 µM).
For O=C(Nc1cnn(-c2csc(C(=O)NC3COC3)c2)c1)Nc1ccccc1Cl, the remaining activity was 109% (enzyme activity, inhibitor; 5 µM).
The inhibition of COc1cc2ncnc(Nc3ccc(Oc4ccccc4)c(C)c3C)c2cc1OC is reported as -12% (enzyme activity, inhibitor; 1 µM).
CCN(CC)c1ccc(C2=NNC(=O)CC2C)cc1[N+](=O)[O-] (centres unmarked) gave a remaining activity of 109% (enzyme activity, inhibitor; 10 µM).
With C[C@@H]1CN(c2cc(-c3nn(C)c4ccc(OC5(C)CC5)cc34)ncn2)C[C@H](C)O1 the remaining binding was 100% (cell-free assay, competition with immobilised ligand; 1 µM).
CSc1nc(C)c(-c2ccnc(Nc3ccc(N4CCOCC4)cc3)c2)[nH]1 gave an inhibition of -4.2% (enzyme activity, inhibitor; 10 µM).
For CN1CC(Oc2cnc(C#N)cc2-c2ccn3nc(NC(=O)C4CC4)cc3c2)C1, the inhibition was 0% (enzyme activity, inhibitor; 1 µM).
For COc1cccc2c(NCc3ccccc3)nc(-n3c(N)nc4ccccc43)nc12, the inhibition was 2.2% (target engagement in cells, inhibitor, chemoproteomics; 20 mM).
For CN(c1ccnc(CNc2nc(Nc3ccc4c(c3)CC(=O)N4)ncc2C(F)(F)F)n1)S(C)(=O)=O, the remaining binding was 49% (cell-free assay, competition with immobilised ligand; 1 µM).
C[C@@H](N)[C@H]1CC[C@H](C(=O)Nc2ccncc2)CC1 gave a remaining signal of 31.5% (cell-free assay; 0.5 µM).
With O=C(Nc1cnn(-c2csc(C(=O)NC3COC3)c2)c1)Nc1c(F)cccc1Cl the remaining activity was 78.2% (enzyme activity, inhibitor; 5 µM).
CN(C)CC#Cc1ccc(OCCCc2sc(N3CCc4cccc(C(=O)Nc5nc6ccccc6s5)c4C3)nc2C(=O)O)c(F)c1 gave a remaining binding of 100% (cell-free assay, competition with immobilised ligand; 1 µM).
For CCN(CC)CCNC(=O)c1c(C)[nH]c(/C=C2\C(=O)Nc3ccc(F)cc32)c1C, the inhibition was 26% (enzyme activity, inhibitor; 10 µM).
For CN(C)c1ncnc(-c2ccc3nc(Nc4cc(CN5CCN(C(=O)CC(F)(F)F)CC5)ccn4)[nH]c3c2)c1Cl, the remaining binding was 100% (cell-free assay, competition with immobilised ligand; 1 µM).
For O=S(=O)(c1cccc2cnccc12)N1CCCNCC1, the remaining signal was 60.2% (cell-free assay; 0.5 µM).
Cn1cncc1C1=CN(c2ncnc3[nH]cnc23)CCS1 gave an inhibition of 27% (enzyme activity, inhibitor, radiometric; 50 nM).
c1ccc(CNc2nc(N3CCOc4ccccc43)nc3c2CCCC3)cc1 has an inhibition of 3.9% (target engagement in cells, inhibitor, chemoproteomics; 20 mM).
For Cc1cc(NC(=O)c2cccc3cc(-c4cccc5[nH]nc(N)c45)ccc23)ccc1F, the activity vs control was 110% (enzyme activity, inhibitor; 0.1 µM).
Cc1nc(N2CC[C@@H](O)C2)ncc1-c1cc(C(F)(F)F)cc2[nH]ncc12 gave a remaining binding of 91% (binding, competition with immobilised ligand; 1 µM).
CN(C)C1CCN(CC#Cc2nn(C3CCCC3)c3nc(NCc4ccccc4)ncc23)C1 (centres unmarked) has an inhibition of -1% (enzyme activity, inhibitor, FRET; 1 µM).
